Reference: ChEMBL document CHEMBL5329210, “Novel piperazine-1,2,3-triazole leads for the potential treatment of pancreatic cancer” (RSC Med Chem, 2023)

Assays:
MIA PaCa-2 [1] = test: Inhibition of cell growth of human MIA PaCa-2 cells at 25 uM measured after 72 hrs by CCK8 assay relative to control; format: functional
Procedure, shortened: (§1)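 Single 25 μM exposure, read by CCK-8, n = 3, relative to control. Seeding was 3×10^3/well for MiaPaCa2, 7×10^3/well for BxPC3 (in RPMI-1640/10% FBS) and 1×10^4/well for HPDE (in KSFM with rEGF/BPE). After 24 h attachment, cells were exposed for 72 h. CCK-8 was then incubated for 1 h, and A450 minus A650 was compared with 0.5% DMSO.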

U-87 MG = test: Inhibition of cell growth of human U87 cells at 25 uM measured after 72 hrs by MTT assay relative to control
MCF7 [2] = test: Inhibition of cell growth of human MCF7 cells at 25 uM measured after 72 hrs by MTT assay relative to control; details: MCF7, 72 h
BE(2)-C [3] = test: Inhibition of cell growth of human BE2C cells at 25 uM measured after 72 hrs by MTT assay relative to control
[4] = Inhibition of cell growth of human SJG2 cells at 25 uM measured after 72 hrs by MTT assay relative to control; details: SJ-G2, 72 h
HT-29 [5] = test: Inhibition of cell growth of human HT-29 cells at 25 uM measured after 72 hrs by MTT assay relative to control; details: HT-29, 72 h
A2780 [6] = test: Inhibition of cell growth of human A2780 cells at 25 uM measured after 72 hrs by MTT assay relative to control; details: A2780, 72 h
A-431 = test: Inhibition of cell growth of human A-431 cells at 25 uM measured after 72 hrs by MTT assay relative to control; details: A-431, 72 h
DU-145 = test: Inhibition of cell growth of human DU-145 cells at 25 uM measured after 72 hrs by MTT assay relative to control; details: DU-145, 72 h
[7] = Inhibition of cell growth of human MCF-10A cells at 25 uM measured after 72 hrs by MTT assay relative to control
NCI-H460 = test: Inhibition of cell growth of human NCI-H460 cells at 25 uM measured after 72 hrs by MTT assay relative to control; details: NCI-H460, 72 h
HT-29 [8] = test: Inhibition of cell growth of human HT-29 cells at 25 uM measured after 72 hrs by MTT assay relative to control; format: functional
Procedure, shortened: (§2)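 MTT read-out. Cancer lines were grown in DMEM with 10% FBS, glutamine and antibiotics. MCF10A was grown in DMEM:F12 with 5% horse serum, EGF, hydrocortisone, cholera toxin and insulin. Cells were plated in duplicate at 2500–4000/well, and drug was added 24 h later. After 72 h, absorbance was read at 540 nm. Single-point lines used 25 μM. GI50 is 50% growth inhibition versus untreated control. n = 3.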

MCF7 [9] = test: Inhibition of cell growth of human MCF7 cells at 25 uM measured after 72 hrs by MTT assay relative to control; format: functional; procedure, shortened: as §2
A2780 [10] = test: Inhibition of cell growth of human A2780 cells at 25 uM measured after 72 hrs by MTT assay relative to control; format: functional; procedure, shortened: as §2
BE(2)-C [11] = test: Inhibition of cell growth of human BE2C cells at 25 uM measured after 72 hrs by MTT assay relative to control; format: functional; procedure, shortened: as §2
MIA PaCa-2 [12] = test: Inhibition of cell growth of human MIA PaCa-2 cells at 25 uM measured after 72 hrs by MTT assay relative to control; format: functional; procedure, shortened: as §2
BXPC-3 [13] = test: Inhibition of cell growth of human BXPC-3 cells at 25 uM measured after 72 hrs by MTT assay relative to control; format: functional; procedure, shortened: as §2
ASPC1 = test: Inhibition of cell growth of human ASPC1 cells at 25 uM measured after 72 hrs by MTT assay relative to control; format: functional; procedure, shortened: as §2
Capan-2 = test: Inhibition of cell growth of human Capan-2 cells at 25 uM measured after 72 hrs by MTT assay relative to control; format: functional; procedure, shortened: as §2
PANC-1 = test: Inhibition of cell growth of human PANC-1 cells at 25 uM measured after 72 hrs by MTT assay relative to control; format: functional; procedure, shortened: as §2
HPAC = test: Inhibition of cell growth of human HPAC cells at 25 uM measured after 72 hrs by MTT assay relative to control; format: functional; procedure, shortened: as §2
[14] = Inhibition of cell growth of human MCF-10A cells at 25 uM measured after 72 hrs by MTT assay relative to control; format: toxicity, cell-based; procedure, shortened: as §2
BXPC-3 [15] = test: Inhibition of cell growth of human BXPC-3 cells at 25 uM measured after 72 hrs by CCK8 assay relative to control; format: functional; procedure, shortened: as §1
[16] = Inhibition of cell growth of human HPDE cells at 25 uM measured after 72 hrs by CCK8 assay relative to control; format: toxicity, cell-based; procedure, shortened: as §1

Row | SMILES | inhibition at 25 µM (MIA PaCa-2 [1]) [%] | inhibition at 25 µM (U-87 MG) [%] | inhibition at 25 µM (MCF7 [2]) [%] | inhibition at 25 µM (BE(2)-C [3]) [%] | inhibition at 25 µM [4] [%] | inhibition at 25 µM (HT-29 [5]) [%] | inhibition at 25 µM (A2780 [6]) [%] | inhibition at 25 µM (A-431) [%] | inhibition at 25 µM (DU-145) [%] | inhibition at 72 h, 25 µM [7] [%] | inhibition at 25 µM (NCI-H460) [%] | inhibition at 25 µM (HT-29 [8]) [%] | inhibition at 25 µM (MCF7 [9]) [%] | inhibition at 25 µM (A2780 [10]) [%] | inhibition at 25 µM (BE(2)-C [11]) [%] | inhibition at 25 µM (MIA PaCa-2 [12]) [%] | inhibition at 25 µM (BXPC-3 [13]) [%] | inhibition at 25 µM (ASPC1) [%] | inhibition at 25 µM (Capan-2) [%] | inhibition at 25 µM (PANC-1) [%] | also measured
1 | CC(=O)Nc1ccc(S(=O)(=O)N2CCN(CCCn3cc(-c4ccccc4)nn3)CC2)cc1 | 30 | 10 | 24 | 32 | 59 | 31 | 47 | 31 | 34 | 44 | 23 |  |  |  |  |  |  |  |  |  | 
2 | CC(=O)Nc1ccc(S(=O)(=O)N2CCN(CCCn3cc(-c4ccc(C)cc4)nn3)CC2)cc1 | 38 | 22 | 42 | 36 | 72 | 46 | 57 | 40 | 61 | 67 | 34 |  |  |  |  |  |  |  |  |  | 
3 | CC(=O)Nc1ccc(S(=O)(=O)N2CCN(CCCn3cc(-c4cccc(Cl)c4)nn3)CC2)cc1 | 32 | 1 | 31 | 27 | 33 | 42 | 49 | 2 | 24 | 43 | 18 |  |  |  |  |  |  |  |  |  | 
4 | Cc1ccc(-c2cn(CCCN3CCN(S(=O)(=O)c4ccccc4C(F)(F)F)CC3)nn2)cc1 |  |  |  |  |  |  |  |  |  |  |  | 86 | 79 | 75 | 35 | 38 | 11 | 57 | 42 | 48 | inhibition at 25 µM (HPAC): 41%; inhibition at 72 h, 25 µM [14]: 61%
5 | O=S(=O)(c1cccc(C(F)(F)F)c1)N1CCN(CCCn2cc(-c3ccc(C(F)(F)F)cc3)nn2)CC1 |  |  |  |  |  |  |  |  |  |  |  | 50 | 86 | 65 | 61 | 58 | 55 | 50 | 67 | 60 | inhibition at 25 µM (HPAC): 74%; inhibition at 72 h, 25 µM [14]: 59%
6 | COc1cccc(-c2cn(CCCN3CCN(S(=O)(=O)c4ccc(Cl)cc4)CC3)nn2)c1 | < 10 |  |  |  |  |  |  |  |  |  |  |  |  |  |  |  |  |  |  |  | inhibition at 25 µM (BXPC-3 [15]): 22.9%; inhibition at 72 h, 25 µM [16]: 54.3%
7 | COc1cccc(-c2cn(CCCN3CCN(S(=O)(=O)c4ccc(C(C)=O)cc4)CC3)nn2)c1 | < 10 |  |  |  |  |  |  |  |  |  |  |  |  |  |  |  |  |  |  |  | inhibition at 25 µM (BXPC-3 [15]): 22.8%; inhibition at 72 h, 25 µM [16]: 30.1%
8 | CC(=O)Nc1ccc(S(=O)(=O)N2CCN(CCCn3cc(-c4ccc([N+](=O)[O-])cc4)nn3)CC2)cc1 | 40 | 27 | 47 | 42 | 37 | 50 | 72 | 33 | 48 | 69 | 40 |  |  |  |  |  |  |  |  |  | 
9 | CC(=O)Nc1ccc(S(=O)(=O)N2CCN(CCCn3cc(-c4ccc(Br)cc4)nn3)CC2)cc1 | 34 | 4 | 28 | 39 | 48 | 58 | 46 | 16 | 54 | 58 | 19 |  |  |  |  |  |  |  |  |  | 
10 | CC(=O)Nc1ccc(S(=O)(=O)N2CCN(CCCn3cc(-c4ccc(F)cc4)nn3)CC2)cc1 | 35 | 16 | 27 | 38 | 67 | 22 | 50 | 28 | 35 | 41 | 18 |  |  |  |  |  |  |  |  |  | 
11 | CCc1ccc(-c2cn(CCCN3CCN(S(=O)(=O)c4cccc(C(F)(F)F)c4)CC3)nn2)cc1 |  |  |  |  |  |  |  |  |  |  |  | 65 | 86 | 86 | 61 | 50 | 39 | 60 | 58 | 59 | inhibition at 25 µM (HPAC): 41%; inhibition at 72 h, 25 µM [14]: 77%
12 | O=S(=O)(c1cccc(C(F)(F)F)c1)N1CCN(CCCn2cc(-c3ccc(Br)cc3)nn2)CC1 |  |  |  |  |  |  |  |  |  |  |  | 46 | 56 | 72 | 40 | 35 | 22 | 53 | 39 | 41 | inhibition at 25 µM (HPAC): < 10%; inhibition at 72 h, 25 µM [14]: 74%
13 | COc1cccc(-c2cn(CCCN3CCN(S(=O)(=O)c4ccc(C(C)C)cc4)CC3)nn2)c1 | 11.4 |  |  |  |  |  |  |  |  |  |  |  |  |  |  |  |  |  |  |  | inhibition at 25 µM (BXPC-3 [15]): < 10%; inhibition at 72 h, 25 µM [16]: 48.8%
14 | COc1cccc(-c2cn(CCCN3CCN(S(=O)(=O)c4ccc(C(C)(C)C)cc4)CC3)nn2)c1 | < 10 |  |  |  |  |  |  |  |  |  |  |  |  |  |  |  |  |  |  |  | inhibition at 25 µM (BXPC-3 [15]): < 10%; inhibition at 72 h, 25 µM [16]: 38.2%
15 | O=S(=O)(c1ccccc1C(F)(F)F)N1CCN(CCCn2cc(-c3ccc(C(F)(F)F)cc3)nn2)CC1 |  |  |  |  |  |  |  |  |  |  |  | 69 | 75 | 80 | 62 | 45 | 19 | 50 | 42 | 54 | inhibition at 25 µM (HPAC): 29%; inhibition at 72 h, 25 µM [14]: 64%
16 | COc1cccc(-c2cn(CCCN3CCN(S(=O)(=O)c4ccc(F)cc4)CC3)nn2)c1 | < 10 |  |  |  |  |  |  |  |  |  |  |  |  |  |  |  |  |  |  |  | inhibition at 25 µM (BXPC-3 [15]): 15.1%; inhibition at 72 h, 25 µM [16]: 40.8%
17 | Cc1ccc(-c2cn(CCCN3CCN(S(=O)(=O)c4cccc(C(F)(F)F)c4)CC3)nn2)cc1 |  |  |  |  |  |  |  |  |  |  |  | 63 | 86 | 83 | 60 | 48 | 32 | 60 | 54 | 57 | inhibition at 25 µM (HPAC): 40%; inhibition at 72 h, 25 µM [14]: 79%
18 | CCc1ccc(-c2cn(CCCN3CCN(S(=O)(=O)c4ccc(NC(C)=O)cc4)CC3)nn2)cc1 | 38 | < 0 | 30 | 36 | 29 | 64 | 59 | 16 | 42 | 67 | 32 |  |  |  |  |  |  |  |  |  | 
19 | CC(=O)Nc1ccc(S(=O)(=O)N2CCN(CCCn3cc(-c4ccc(C(F)(F)F)cc4)nn3)CC2)cc1 | 43 | 16 | 42 | 41 | 42 | 59 | 67 | 31 | 52 | 73 | 30 |  |  |  |  |  |  |  |  |  | 
